Experimental data: ChEMBL document CHEMBL1129249, “Synthesis and activity of a novel series of 3-biarylquinuclidine squalene synthase inhibitors” (J Med Chem, 1996)

What follows are molecules tested on Rattus norvegicus (assay: Inhibition of cholesterol biosynthesis from mevolanate after oral dosing to rat).
Assay type: functional
In short: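 Rats were dosed orally, and cholesterol synthesis from mevalonate was then measured. ED50 (mg/kg) was derived from dose–response data and reported with 95% confidence limits.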
In the case of OC1(c2ccc(-c3ccncc3)cc2)CN2CCC1CC2 (stereo unspecified), the ED50 is reported as 2.7 mg/kg.

Each molecule was assayed against T1, Squalene synthase (Rattus norvegicus, UniProt Q02769) (assay: In vitro inhibition against rat microsomal squalene synthase (SS)).
T1 sequence (Q02769 whole entry): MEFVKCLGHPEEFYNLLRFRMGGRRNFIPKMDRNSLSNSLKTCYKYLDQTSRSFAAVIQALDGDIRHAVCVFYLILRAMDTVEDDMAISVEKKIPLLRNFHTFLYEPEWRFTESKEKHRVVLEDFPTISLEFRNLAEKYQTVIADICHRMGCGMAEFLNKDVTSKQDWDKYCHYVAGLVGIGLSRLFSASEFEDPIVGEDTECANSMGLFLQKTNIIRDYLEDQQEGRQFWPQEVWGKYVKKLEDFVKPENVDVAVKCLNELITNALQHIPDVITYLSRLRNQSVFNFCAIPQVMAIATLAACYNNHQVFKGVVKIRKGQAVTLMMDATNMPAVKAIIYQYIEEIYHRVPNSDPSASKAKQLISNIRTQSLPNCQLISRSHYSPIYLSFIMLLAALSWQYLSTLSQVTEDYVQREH
In short: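 Squalene synthase came from rat microsomes. Inhibition was tested in phosphate buffer. IC50 values are from duplicate determinations (n = 2).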
OC1(c2ccc(-c3cnc4ccccc4c3)cc2)CN2CCC1CC2 (stereo unspecified) showed an IC50 of 200 nM.
C1=C(c2ccc(-c3ccccc3)cc2)C2CCN1CC2 showed an IC50 of 18 nM.
In the case of OC1(c2ccc(-c3cccs3)s2)CN2CCC1CC2 (stereo unspecified), the IC50 is reported as over 2500 nM.
With OC1(c2ccc(-c3nc4ccccc4s3)cc2)CN2CCC1CC2 (stereo unspecified) the IC50 was 6 nM.
Work on OC1(c2ccc(-c3ccncc3)cc2)CN2CCC1CC2 (stereo unspecified) yielded an IC50 of 161 nM.
OC1(c2ccc(-c3ccc(F)cc3)cc2)CN2CCC1CC2 (stereo unspecified) showed an IC50 of 18 nM.
Molecule CC(C)=CCC/C(C)=C/CC/C(C)=C/COC1CN2CCC1CC2 (stereo unspecified) has an IC50 of 70 nM.
In the case of Oc1ccc(-c2ccc(C3(O)CN4CCC3CC4)cc2)cc1 (stereo unspecified), the IC50 is reported as 132 nM.
[O-][S+](CC1(O)CN2CCC1CC2)c1ccc(-c2ccccc2)cc1 (stereo unspecified) gave an IC50 of over 2500 nM.
OC1(COc2ccc(-c3ccccc3)cc2)CN2CCC1CC2 (stereo unspecified) showed an IC50 of 13 nM.
OC1(c2ccc(C3OCCCO3)cc2)CN2CCC1CC2 (stereo unspecified) showed an IC50 of over 2500 nM.
COC1(c2ccc(-c3ccccc3)cc2)CN2CCC1CC2 (stereo unspecified) was tested, and the IC50 was over 2500 nM.
For OC1(c2ccccc2)CN2CCC1CC2 (stereo unspecified), the IC50 was over 2500 nM.
In the case of O=S(=O)(NC1CN2CCC1CC2)c1ccc(-c2ccccc2)cc1 (stereo unspecified), the IC50 is reported as over 2500 nM.
OC1(c2ccc(-c3nccs3)cc2)CN2CCC1CC2 (stereo unspecified) gave an IC50 of 30 nM.
OC1(c2ccc(-c3ccccn3)cc2)CN2CCC1CC2 (stereo unspecified) gave an IC50 of 240 nM.
In the case of OC1(c2ccc(C3CCCCC3)cc2)CN2CCC1CC2 (stereo unspecified), the IC50 is reported as 190 nM.
OC1(C#Cc2ccc(-c3ccccc3)cc2)CN2CCC1CC2 (stereo unspecified) gave an IC50 of 3 nM.
In the case of C(=C/C1CN2CCC1CC2)/c1ccc(-c2ccccc2)cc1 (stereo unspecified), the IC50 is reported as 580 nM.
Work on c1ccc(-c2ccc(C3CN4CCC3CC4)cc2)cc1 (stereo unspecified) yielded an IC50 of 11 nM.
OC1(CSc2ccc(-c3ccccc3)cc2)CN2CCC1CC2 (stereo unspecified) gave an IC50 of 8 nM.
OC1(c2cnc(-c3ccccc3)s2)CN2CCC1CC2 (stereo unspecified) gave an IC50 of 60 nM.
O=C(NC1CN2CCC1CC2)c1ccc(-c2ccccc2)cc1 (stereo unspecified) gave an IC50 of 1200 nM.
Molecule OC1(CCc2ccc(-c3ccccc3)cc2)CN2CCC1CC2 (stereo unspecified) has an IC50 of 7 nM.
Work on OC1(c2ccc(-c3cccnc3)cc2)CN2CCC1CC2 (stereo unspecified) yielded an IC50 of 270 nM.
Molecule c1ccc(-c2ccc(CCC3CN4CCC3CC4)cc2)cc1 (stereo unspecified) has an IC50 of 5 nM.
For OC1(c2cccc(-c3ccccc3)c2)CN2CCC1CC2 (stereo unspecified), the IC50 was 60 nM.
C(=C\C1CN2CCC1CC2)/c1ccc(-c2ccccc2)cc1 (stereo unspecified) gave an IC50 of 4 nM.
Molecule OC1(c2ccc(-c3ccc(-c4ccccc4)cc3)cc2)CN2CCC1CC2 (stereo unspecified) has an IC50 of 370 nM.
With OC1(c2ccc(-c3cccs3)cc2)CN2CCC1CC2 (stereo unspecified) the IC50 was 40 nM.
Molecule CC(C)=CCC/C(C)=C/CC/C(C)=C/COCC1(O)CN2CCC1CC2 (stereo unspecified) has an IC50 of 60 nM.
O=S(=O)(c1ccc(-c2ccccc2)cc1)C1CN2CCC1CC2 (stereo unspecified) gave an IC50 of over 2500 nM.
O=S(=O)(CC1(O)CN2CCC1CC2)c1ccc(-c2ccccc2)cc1 (stereo unspecified) showed an IC50 of over 2500 nM.
c1ccc(-c2ccc(CC3CN4CCC3CC4)cc2)cc1 (stereo unspecified) was tested, and the IC50 was 27 nM.
OC1(c2ccc(-c3ncccn3)cc2)CN2CCC1CC2 (stereo unspecified) showed an IC50 of 30 nM.
Molecule OC1(c2ccc(-c3ccccc3)cc2)CN2CCC1CC2 (stereo in doubt; 2) has an IC50 of 16 nM.
For OC1(c2ccc(-c3ccccc3)cc2)CN2CCC1CC2 (stereo in doubt; 2a(+)), the IC50 was 7 nM.
In the case of OC1(c2ccc(-c3ccccc3)cc2)CN2CCC1CC2 (stereo in doubt; 2a(-)), the IC50 is reported as 121 nM.
In the case of OC(c1ccc(-c2ccccc2)cc1)C1CN2CCC1CC2 (stereo in doubt; 32), the IC50 is reported as 2500 nM.
For OC(c1ccc(-c2ccccc2)cc1)C1CN2CCC1CC2 (stereo in doubt; 33), the IC50 was 2500 nM.
